Among the data in ChEMBL document CHEMBL1158483, “N-O-isopropyl sulfonamido-based hydroxamates: design, synthesis and biological evaluation of selective matrix metalloproteinase-13 inhibitors as potential therapeutic agents for osteoarthritis” (J Med Chem, 2009) are IC50, Ki and inhibition values, retold here.

The target in test [1] is T1, Collagenase 3 (Homo sapiens, UniProt P45452). Briefly: Inhibition of MMP13.
The target of test [2] is Matrix metalloproteinase-14 (Homo sapiens, UniProt P50281). Kind of test: Inhibition of human recombinant MMP14. The method, boiled down: (§1)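 Human recombinant enzymes in Tris 50 mM pH 7.5, NaCl 150 mM, CaCl2 10 mM, Brij 35 0.05%, DMSO 1%. Final enzyme: MMP-1 2.0 nM, MMP-2 2.9, MMP-3 5, MMP-8 1.5, MMP-9 2.7, MMP-14 cd 1, MMP-16 cd 15, TACE 7.5 nM. Pro-MMP-1/-2/-8 activated with APMA 2 mM, pro-MMP-9 with APMA 1 mM, each 1 h at 37 °C. Pro-MMP-3 activated with trypsin 5 µg/mL for 30 min at 37 °C, then soybean trypsin inhibitor.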

Test [3] addresses Neutrophil collagenase (Homo sapiens, UniProt P22894). Kind of test: Inhibition of MMP8. The method, boiled down:
as §1

Test [4] deals with T2, Interstitial collagenase (Homo sapiens, UniProt P03956).
T2 sequence (P03956 whole entry): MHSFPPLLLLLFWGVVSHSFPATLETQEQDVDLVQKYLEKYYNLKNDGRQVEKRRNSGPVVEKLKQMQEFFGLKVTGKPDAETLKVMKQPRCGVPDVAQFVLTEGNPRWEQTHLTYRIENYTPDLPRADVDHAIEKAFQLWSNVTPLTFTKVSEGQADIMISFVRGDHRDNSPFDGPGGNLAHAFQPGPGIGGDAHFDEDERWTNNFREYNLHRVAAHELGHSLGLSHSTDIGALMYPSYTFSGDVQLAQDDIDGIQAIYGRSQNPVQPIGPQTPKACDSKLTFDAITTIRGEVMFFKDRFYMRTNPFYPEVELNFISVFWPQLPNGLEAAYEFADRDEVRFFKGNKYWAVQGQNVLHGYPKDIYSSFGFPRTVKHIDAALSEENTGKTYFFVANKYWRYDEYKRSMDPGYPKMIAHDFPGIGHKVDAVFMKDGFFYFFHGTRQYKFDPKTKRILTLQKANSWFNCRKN
Briefly: Inhibition of MMP1. The method, boiled down:
as §1

Test [5] addresses Matrix metalloproteinase-9 (Homo sapiens, UniProt P14780). Briefly: Inhibition of MMP9. The method, boiled down: as §1
Test [6] addresses 72 kDa type IV collagenase (Homo sapiens, UniProt P08253). Briefly: Inhibition of MMP2. Summed up: as §1
In test [7] the target is Stromelysin-1 (Homo sapiens, UniProt P08254). Briefly: Inhibition of MMP3. Summed up:
as §1

Test [8] addresses Matrix metalloproteinase-16 (Homo sapiens, UniProt P51512). Kind of test: Inhibition of human recombinant MMP16. Summed up: as §1
Test [9] is filed under the species Sus scrofa. Kind of test: Inhibition of MMP13-mediated collagen degradation in long term IL-1-alpha-stimulated pig articular cartilage explant culture assessed as hydroxyproline release at 10 uM. Summed up: (§2)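 Porcine metacarpophalangeal cartilage explants from 3–9-month pigs were rested 24 h with serum, then 3 days serum-free. They were stimulated with IL-1α 10 ng/mL plus inhibitor at 0.1, 1 or 10 µM in serum-free DMEM, with medium changed every 3–4 days. Hydroxyproline was measured in the medium after 6 N HCl hydrolysis, using chloramine T/DMBA and absorbance at 560 nm against a standard curve. Cumulative release was corrected for unstimulated background.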

Test [10] addresses Disintegrin and metalloproteinase domain-containing protein 17 (Homo sapiens, UniProt P78536). Briefly: Inhibition of TACE. The method, boiled down: as §1
Test [11] addresses T2, Interstitial collagenase. Briefly: Inhibition of MMP1-mediated collagen degradation by SDS-PAGE. Summed up: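 Full-length MMP-1 (0.5 nM) preincubated with inhibitor (0–10 µM) for 2 h at 25 °C in Tris-HCl 50 mM pH 7.5, NaCl 150 mM, CaCl2 5 mM, Brij-35 0.05%, NaN3 0.02%. Guinea-pig skin acid-soluble collagen (final 1.35 mg/mL) added, 16 h at 25 °C, stopped with EDTA. Full-length and 3/4-fragment α2 chains quantified by densitometry after 7.5% SDS-PAGE with Coomassie stain; IC50 derived.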

The species named for test [12] is Sus scrofa. Briefly: Inhibition of MMP13-mediated collagen degradation in long term IL-1-alpha-stimulated pig articular cartilage explant culture assessed as hydroxyproline release. Summed up: as §2
Test [13] deals with T1, Collagenase 3. Briefly: Inhibition of MMP13-mediated collagen degradation by SDS-PAGE.
The species entered for test [14] is Sus scrofa. Briefly: Inhibition of MMP13-mediated collagen degradation in long term IL-1-alpha-stimulated pig articular cartilage explant culture assessed as hydroxyproline release at 1 uM. Summed up: as §2

Activity calls are given as the source filed them. The rule behind the calls is not given here.

Matrix metalloproteinase-16, sequence (P51512 whole entry): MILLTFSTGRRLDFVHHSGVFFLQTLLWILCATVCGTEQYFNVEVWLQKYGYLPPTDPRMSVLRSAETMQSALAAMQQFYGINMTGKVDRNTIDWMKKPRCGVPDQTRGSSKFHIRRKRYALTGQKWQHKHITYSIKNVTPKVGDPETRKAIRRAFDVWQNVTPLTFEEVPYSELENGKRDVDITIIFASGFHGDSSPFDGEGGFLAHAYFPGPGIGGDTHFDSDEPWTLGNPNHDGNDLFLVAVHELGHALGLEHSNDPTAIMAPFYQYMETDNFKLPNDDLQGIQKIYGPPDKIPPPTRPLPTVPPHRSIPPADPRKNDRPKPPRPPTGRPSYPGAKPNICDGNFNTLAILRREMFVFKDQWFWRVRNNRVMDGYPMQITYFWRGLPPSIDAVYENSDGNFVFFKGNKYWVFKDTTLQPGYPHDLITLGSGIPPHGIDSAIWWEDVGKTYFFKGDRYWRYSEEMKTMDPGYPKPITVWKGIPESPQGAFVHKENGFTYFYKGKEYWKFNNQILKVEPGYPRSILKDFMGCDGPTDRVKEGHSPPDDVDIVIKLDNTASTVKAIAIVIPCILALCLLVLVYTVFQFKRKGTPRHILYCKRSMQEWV
Neutrophil collagenase, sequence (P22894 whole entry): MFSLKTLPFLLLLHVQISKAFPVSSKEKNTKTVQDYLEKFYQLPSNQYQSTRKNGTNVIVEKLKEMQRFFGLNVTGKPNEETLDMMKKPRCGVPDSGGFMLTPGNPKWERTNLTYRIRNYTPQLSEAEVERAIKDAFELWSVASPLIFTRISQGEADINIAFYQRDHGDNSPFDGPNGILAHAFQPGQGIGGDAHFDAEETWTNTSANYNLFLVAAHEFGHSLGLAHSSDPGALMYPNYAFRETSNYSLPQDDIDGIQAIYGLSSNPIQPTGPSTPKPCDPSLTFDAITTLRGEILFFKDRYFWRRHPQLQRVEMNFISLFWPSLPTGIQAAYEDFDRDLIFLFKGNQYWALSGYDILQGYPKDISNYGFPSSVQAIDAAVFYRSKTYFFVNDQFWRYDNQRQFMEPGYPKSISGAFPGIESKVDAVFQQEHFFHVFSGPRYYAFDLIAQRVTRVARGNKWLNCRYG
Disintegrin and metalloproteinase domain-containing protein 17, sequence (P78536 whole entry, the tested form may be a part): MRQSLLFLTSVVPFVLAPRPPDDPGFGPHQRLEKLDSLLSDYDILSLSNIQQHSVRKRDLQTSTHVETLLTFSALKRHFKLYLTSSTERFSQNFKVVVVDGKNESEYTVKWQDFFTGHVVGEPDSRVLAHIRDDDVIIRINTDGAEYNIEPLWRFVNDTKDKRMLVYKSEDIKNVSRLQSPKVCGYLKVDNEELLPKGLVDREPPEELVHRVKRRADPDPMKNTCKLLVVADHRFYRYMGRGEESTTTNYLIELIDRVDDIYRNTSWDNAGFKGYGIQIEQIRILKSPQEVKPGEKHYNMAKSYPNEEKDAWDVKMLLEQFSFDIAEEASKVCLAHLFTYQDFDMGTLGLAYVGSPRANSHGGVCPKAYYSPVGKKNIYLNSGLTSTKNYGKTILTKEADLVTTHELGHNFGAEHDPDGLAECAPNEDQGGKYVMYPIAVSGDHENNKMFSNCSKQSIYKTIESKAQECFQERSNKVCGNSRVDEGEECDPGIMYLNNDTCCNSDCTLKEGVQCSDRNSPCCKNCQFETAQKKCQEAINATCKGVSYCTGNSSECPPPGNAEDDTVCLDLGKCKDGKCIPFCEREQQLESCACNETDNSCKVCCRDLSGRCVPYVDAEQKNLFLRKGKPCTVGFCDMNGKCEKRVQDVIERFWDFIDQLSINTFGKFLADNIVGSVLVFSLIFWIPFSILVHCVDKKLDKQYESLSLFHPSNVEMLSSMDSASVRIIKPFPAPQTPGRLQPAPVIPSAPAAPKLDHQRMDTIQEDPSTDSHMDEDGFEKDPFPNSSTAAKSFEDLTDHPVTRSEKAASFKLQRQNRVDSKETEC
Matrix metalloproteinase-9, sequence (P14780 whole entry): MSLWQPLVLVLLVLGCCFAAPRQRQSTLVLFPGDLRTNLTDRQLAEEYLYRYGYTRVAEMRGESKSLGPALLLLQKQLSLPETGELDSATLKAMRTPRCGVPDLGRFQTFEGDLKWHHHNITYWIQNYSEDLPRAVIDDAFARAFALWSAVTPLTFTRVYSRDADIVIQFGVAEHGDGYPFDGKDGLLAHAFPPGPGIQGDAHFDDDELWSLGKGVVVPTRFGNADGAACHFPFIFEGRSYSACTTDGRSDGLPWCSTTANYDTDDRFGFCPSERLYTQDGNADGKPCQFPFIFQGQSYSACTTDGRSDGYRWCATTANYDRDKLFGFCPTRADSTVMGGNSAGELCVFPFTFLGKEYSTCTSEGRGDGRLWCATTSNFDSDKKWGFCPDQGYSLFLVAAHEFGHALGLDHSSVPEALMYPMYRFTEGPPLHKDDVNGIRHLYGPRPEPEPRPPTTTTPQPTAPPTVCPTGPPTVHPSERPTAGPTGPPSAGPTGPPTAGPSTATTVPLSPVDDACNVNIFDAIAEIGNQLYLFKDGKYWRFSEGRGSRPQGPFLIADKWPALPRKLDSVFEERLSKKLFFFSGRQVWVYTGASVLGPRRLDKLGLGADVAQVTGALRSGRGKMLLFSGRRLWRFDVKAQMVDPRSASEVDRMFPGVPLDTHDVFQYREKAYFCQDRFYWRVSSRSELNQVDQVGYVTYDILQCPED
72 kDa type IV collagenase, sequence (P08253 whole entry): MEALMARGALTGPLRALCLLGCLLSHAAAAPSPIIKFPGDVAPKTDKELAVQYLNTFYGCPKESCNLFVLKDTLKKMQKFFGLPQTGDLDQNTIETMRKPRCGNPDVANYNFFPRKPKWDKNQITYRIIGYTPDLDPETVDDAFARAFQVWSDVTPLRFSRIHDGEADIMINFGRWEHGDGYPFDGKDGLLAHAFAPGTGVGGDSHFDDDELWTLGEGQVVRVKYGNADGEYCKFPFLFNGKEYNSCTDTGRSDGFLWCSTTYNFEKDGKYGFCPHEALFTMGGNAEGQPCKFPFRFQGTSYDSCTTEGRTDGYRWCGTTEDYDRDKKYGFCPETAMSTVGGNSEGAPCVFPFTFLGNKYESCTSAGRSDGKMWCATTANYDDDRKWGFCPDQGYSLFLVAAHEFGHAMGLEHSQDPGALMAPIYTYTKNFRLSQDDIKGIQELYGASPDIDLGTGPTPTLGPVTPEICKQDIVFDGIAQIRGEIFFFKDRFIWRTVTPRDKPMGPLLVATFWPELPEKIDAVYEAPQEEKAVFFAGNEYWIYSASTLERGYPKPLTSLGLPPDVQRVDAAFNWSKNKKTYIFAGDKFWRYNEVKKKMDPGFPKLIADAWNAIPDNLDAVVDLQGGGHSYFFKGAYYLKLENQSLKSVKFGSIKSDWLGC
Stromelysin-1, sequence (P08254 whole entry): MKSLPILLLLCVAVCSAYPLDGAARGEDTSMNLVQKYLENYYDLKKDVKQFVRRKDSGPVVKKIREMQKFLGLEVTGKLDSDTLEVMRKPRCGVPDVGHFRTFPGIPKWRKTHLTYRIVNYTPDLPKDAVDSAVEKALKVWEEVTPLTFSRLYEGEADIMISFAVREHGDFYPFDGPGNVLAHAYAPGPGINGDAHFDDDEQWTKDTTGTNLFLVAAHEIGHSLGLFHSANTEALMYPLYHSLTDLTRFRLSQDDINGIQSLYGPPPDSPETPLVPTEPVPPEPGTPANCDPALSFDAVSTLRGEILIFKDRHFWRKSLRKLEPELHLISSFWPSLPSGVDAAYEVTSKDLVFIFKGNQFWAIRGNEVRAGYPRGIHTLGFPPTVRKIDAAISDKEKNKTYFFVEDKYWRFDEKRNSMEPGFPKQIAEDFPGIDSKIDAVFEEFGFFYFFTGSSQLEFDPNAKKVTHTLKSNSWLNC

With `CCc1ccc(-c2ccc(S(=O)(=O)N(CC(=O)NO)OC(C)C)s2)cc1`, the IC50 (usually the concentration needed to halve the response being measured) is 91 nM in [1]; 2400 nM in test [2]; 140 nM in test [3]; more than 10000 nM in [4]; 680 nM in test [5]; 56 nM in [6]. This compound registered an IC50 in test [7] of 4300 nM.

As to `CC(C)ON(CC(=O)NO)S(=O)(=O)c1ccc(-c2ccccc2)cc1`, the IC50 in test [1] is 45 nM; in test [2], 2300 nM; in [3] it was 260 nM; in test [4] it was 12000 nM; in test [8], 900 nM; in test [10], more than 100000 nM. Also, the half-maximal inhibitory concentration (IC50) in test [11] is 2900 nM; in [13], 25 nM; in [7], 5900 nM. In addition, the Ki (usually the dissociation constant of the complex between target and ligand, obtained from inhibition or displacement) was determined as 20 nM in test [1] and 13 nM in [6]. The inhibition entry in test [9] is “Active”. Further, the inhibition entry in test [12] is “Dose-dependent effect”.

As for `CC(C)ON(CC(=O)NO)S(=O)(=O)c1ccc(/C=C/c2ccc(-c3ccccc3)cc2)cc1`, the IC50 in test [1] stood at 41 nM; in test [2], 2800 nM; in test [3], 3600 nM; in test [4] it was 5600 nM; in test [5], 2300 nM; in test [6], 74 nM. The compound also registered an IC50 in [7] of 710 nM.

For `CC(C)ON(CC(=O)NO)S(=O)(=O)c1ccc(-c2ccc(OCc3ccc(Cl)cc3)cc2)cc1`, the IC50 in test [1] was determined as 19 nM; in [2], 3400 nM; in [3] it was 1700 nM; in test [4] it was 13000 nM; in test [8] it was 15000 nM; in test [10] it was 35000 nM. Also, the IC50 turned out to be 1100 nM in test [5], 40 nM in test [6] and 1800 nM in test [7]. The Ki in test [1] is 8.2 nM; in [6], 25 nM.

Regarding `CCCCc1ccc(C#Cc2ccc(S(=O)(=O)N(CC(=O)NO)OC(C)C)s2)cc1`, the IC50 in [1] amounted to 260 nM; in [2] it was 11000 nM; in test [3] it was 7600 nM; in test [4], 13000 nM; in [5], 4400 nM; in test [6], 360 nM. Further, the IC50 in [7] turned out to be 4300 nM.

On to `CCCCOc1ccc(-c2ccc(S(=O)(=O)N(CC(=O)NO)OC(C)C)cc2)cc1`, for which the concentration for half-maximal inhibition (IC50) in test [1] stood at 15 nM; in [2], 5500 nM; in test [3], 560 nM; in [4], 11000 nM; in test [5], 44 nM; in test [6], 5.5 nM. This compound returned a half-inhibitory concentration (IC50) in test [7] of 1600 nM.

As to `CC(C)ON([C@@H](C(=O)NO)C(C)C)S(=O)(=O)c1ccc(-c2ccc(OCc3ccc(Cl)cc3)cc2)cc1`, the IC50 in test [1] was 3 nM; in test [2], 14000 nM; in test [3], 63 nM; in [4], 48000 nM; in test [8], 5000 nM; in [10], more than 100000 nM. Also, the IC50 was 15000 nM in test [11]; 69 nM in [5]; 1.4 nM in test [13]; 9.6 nM in [6]; 180 nM in [7]. The Ki turned out to be 29 nM in [1] and 54 nM in test [6]. In addition, in test [12], the inhibition result was “Dose-dependent effect”. In addition, the inhibition entry in test [14] was “Active”.

Take `COc1ccc(-c2ccc(S(=O)(=O)N(CC(=O)NO)OC(C)C)s2)cc1`: the IC50 is 25 nM in [1]; more than 1000 nM in test [2]; 110 nM in [3]; more than 10000 nM in test [4]; 250 nM in [5]; 17 nM in test [6]. The compound further came in with an IC50 in test [7] of 1200 nM.

On to `O=C(CNS(=O)(=O)c1ccc(-c2ccccc2)cc1)NO`, for which the IC50 in test [1] is 2.8 nM; in [2], 70 nM; in test [3], 7 nM; in test [4], 610 nM; in test [11], 970 nM; in [5], 34 nM. Also, the IC50 in [13] is 2.4 nM; in test [6] it was 2 nM; in test [7], 320 nM.

For `COc1ccc(-c2ccc(S(=O)(=O)N(CC(=O)NO)OC(C)C)cc2)cc1`, the IC50 in [1] is 10 nM; in [2] it was 1000 nM; in test [3], 65 nM; in test [4] it was 13000 nM; in test [5], 160 nM; in test [6], 4.2 nM. In test [7], this compound displayed an IC50 of 1800 nM. In addition, the Ki in test [1] was 5.8 nM; in [6], 3.8 nM.

For `CC(C)ON(CC(=O)NO)S(=O)(=O)c1ccc(Oc2ccccc2)cc1`, the 50% inhibitory concentration (IC50) in test [1] worked out at 63 nM; in [2], 590 nM; in test [3] it was 66 nM; in [4] it was 59000 nM; in test [5], 110 nM; in test [6], 26 nM. This compound returned a half-inhibitory concentration (IC50) in test [7] of 1200 nM.

Take `CSc1ccc(-c2ccc(S(=O)(=O)N(CC(=O)NO)OC(C)C)cc2)cc1`: the IC50 in test [1] was 7.2 nM; in [2] it was 320 nM; in test [3], 37 nM; in [4], 3300 nM; in test [5], 77 nM; in test [6], 1.5 nM. In [7], this compound yielded a half-maximal inhibitory concentration (IC50) of 1300 nM.

With `CC(C)CN(CC(=O)NO)S(=O)(=O)c1ccc(-c2ccccc2)cc1`, the IC50 was 39 nM in test [1]; 530 nM in test [2]; 48 nM in test [3]; 4800 nM in [4]; 4100 nM in test [11]; 34 nM in test [5]. Moreover, the IC50 in test [13] worked out at 9.4 nM; in [6], 12 nM; in test [7] it was 920 nM.

In the case of `CC(C)ON(CC(=O)NO)S(=O)(=O)c1ccc(-c2ccc(F)cc2)s1`, the IC50 in test [1] was determined as 600 nM; in [2], 6500 nM; in [3] it was 440 nM; in [4], 20000 nM; in test [5] it was 3200 nM; in test [6] it was 310 nM. This compound also came in with an IC50 in test [7] of 9100 nM.
